Laboratory results published in ChEMBL document CHEMBL4270541, “Synthesis and antimicrobial evaluation of amino sugar-based naphthoquinones and isoquinoline-5,8-diones and their halogenated compounds” (Eur J Med Chem, 2018).
Converted amounts (≈) assume the structure as drawn. The source made the active and inactive calls. No cut-off for these calls is given here.

Key:
[1] = tested on: Enterococcus faecalis; experiment: Antimicrobial activity against Enterococcus faecalis INCQS 00234 ATCC 29212 assessed as zone of inhibition at 5 mg/ml after 18 to 24 hrs by disc diffusion method; type: functional; conditions: ATCC 29212 INCQS 00234, read-out: IZ
[2] = tested on: Pseudomonas aeruginosa; experiment: Bactericidal activity against Pseudomonas aeruginosa INCQS 00099 ATCC 27853 incubated for 24 hrs followed by transfer of microbial suspension to agar plates and measured after 24 hrs post transfer by resazurin dye-based colorimetric analysis; type: functional; conditions: INCQS 00099 ATCC 27853, 24 h, read-out: MBC99.9
Procedure, shortened: (§1)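 For MBC, 10 µL from each clear MIC well was plated on agar and incubated 24 h at 37°C. MBC is the minimum concentration inhibiting 99.9% of growth. […] Triplicate.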

[3] = tested on: Staphylococcus aureus; experiment: Bactericidal activity against Staphylococcus aureus INCQS 00015 ATCC 25923 at 256 ug/ml incubated for 24 hrs followed by transfer of microbial suspension to agar plates and measured after 24 hrs post transfer by resazurin dye-based colorimetric analysis; type: functional, organism-based; procedure, shortened: as §1
[4] = tested on: Escherichia coli; experiment: Ratio of MBC99.9 to MIC for Escherichia coli INCQS 00033 ATCC 25922; type: functional, ATCC 25922 INCQS 00033
Procedure, shortened: (§2)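 MBC/MIC ratio from the 24 h, 37°C microdilution MIC and the agar-plating MBC (99.9% growth inhibition). A ratio ≤2 was classed as bactericidal and ≥4 as bacteriostatic.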

[5] = Hemolytic activity against human erythrocytes assessed as hemolysis at 200 ug/ml after 3 hrs by spectrophotometric analysis relative to control; type: ADME, cell-based, Erythrocyte; conditions: read-out: Activity
Procedure, shortened: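 Erythrocytes collected in citrate tubes, washed three times with PBS pH 7.4 by centrifugation and resuspended in PBS. Incubated with compounds at 200 µg/mL for 3 h at 37°C. Released hemoglobin was read in the supernatant at 545 nm against 1% Triton X-100 (complete lysis) and 1% DMSO (negative control). Below 10% hemolysis was taken as hemocompatible. Three independent experiments.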

[6] = tested on: Staphylococcus aureus; experiment: Antimicrobial activity against methicillin-resistant Staphylococcus aureus BMB9393 assessed as zone of inhibition at 5 mg/ml after 18 to 24 hrs by disc diffusion method; type: functional; conditions: read-out: IZ
[7] = tested on: Staphylococcus aureus; experiment: Antimicrobial activity against methicillin-resistant Staphylococcus aureus BMB9393 at 256 ug/ml after 24 hrs by microdilution assay; type: functional, organism-based
[8] = tested on: Pseudomonas aeruginosa; experiment: Ratio of MBC99.9 to MIC for Pseudomonas aeruginosa INCQS 00099 ATCC 27853; type: functional; procedure, shortened: as §2
[9] = tested on: Klebsiella pneumoniae; experiment: Antimicrobial activity against Klebsiella pneumoniae INCQS 00083 ATCC 4352 assessed as zone of inhibition at 5 mg/ml after 18 to 24 hrs by disc diffusion method; type: functional; conditions: read-out: IZ
[10] = tested on: Escherichia coli; experiment: Antimicrobial activity against Escherichia coli INCQS 00033 ATCC 25922 after 24 hrs by microdilution assay; type: functional; conditions: ATCC 25922 INCQS 00033, 24 h
[11] = tested on: Escherichia coli; experiment: Bactericidal activity against Escherichia coli INCQS 00033 ATCC 25922 incubated for 24 hrs followed by transfer of microbial suspension to agar plates and measured after 24 hrs post transfer by resazurin dye-based colorimetric analysis; type: functional; conditions: ATCC 25922 INCQS 00033, 24 h, read-out: MBC99.9; procedure, shortened: as §1
[12] = tested on: Pseudomonas aeruginosa; experiment: Antimicrobial activity against Pseudomonas aeruginosa INCQS 00099 ATCC 27853 after 24 hrs by microdilution assay; type: functional; conditions: INCQS 00099 ATCC 27853, 24 h
[13] = tested on: Staphylococcus aureus; experiment: Antimicrobial activity against Staphylococcus aureus INCQS 00015 ATCC 25923 assessed as zone of inhibition at 5 mg/ml after 18 to 24 hrs by disc diffusion method; type: functional; conditions: read-out: IZ
[14] = tested on: Staphylococcus aureus; experiment: Bactericidal activity against methicillin-resistant Staphylococcus aureus BMB9393 at 256 ug/ml incubated for 24 hrs followed by transfer of microbial suspension to agar plates and measured after 24 hrs post transfer by resazurin dye-based colorimetric analysis; type: functional, organism-based
Procedure, shortened: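 From MIC wells with no visible growth, 10 µL is transferred to agar plates and incubated 24 h at 37°C. MBC is the minimum concentration inhibiting 99.9% of growth. […] Triplicate.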

[15] = tested on: Staphylococcus epidermidis; experiment: Bactericidal activity against Staphylococcus epidermidis INCQS 00016 ATCC 12228 incubated for 24 hrs followed by transfer of microbial suspension to agar plates and measured after 24 hrs post transfer by resazurin dye-based colorimetric analysis; type: functional; conditions: ATCC 12228 INCQS 00016, 24 h, read-out: MBC99.9; procedure, shortened: as §1
[16] = tested on: Staphylococcus epidermidis; experiment: Ratio of MBC99.9 to MIC for Staphylococcus epidermidis INCQS 00016 ATCC 12228; type: functional, ATCC 12228 INCQS 00016; procedure, shortened: as §2
[17] = tested on: Staphylococcus epidermidis; experiment: Antimicrobial activity against Staphylococcus epidermidis INCQS 00016 ATCC 12228 after 24 hrs by microdilution assay; type: functional; conditions: ATCC 12228 INCQS 00016, 24 h
[18] = tested on: Pseudomonas aeruginosa; experiment: Antimicrobial activity against Pseudomonas aeruginosa INCQS 00099 ATCC 27853 assessed as zone of inhibition at 5 mg/ml after 18 to 24 hrs by disc diffusion method; type: functional; conditions: read-out: IZ
[19] = tested on: Staphylococcus epidermidis; experiment: Antimicrobial activity against Staphylococcus epidermidis INCQS 00016 ATCC 12228 assessed as zone of inhibition at 5 mg/ml after 18 to 24 hrs by disc diffusion method; type: functional; conditions: ATCC 12228 INCQS 00016, read-out: IZ
[20] = tested on: Escherichia coli; experiment: Antimicrobial activity against Escherichia coli INCQS 00033 ATCC 25922 assessed as zone of inhibition at 5 mg/ml after 18 to 24 hrs by disc diffusion method; type: functional; conditions: ATCC 25922 INCQS 00033, read-out: IZ
[21] = tested on: Proteus mirabilis; experiment: Antimicrobial activity against Proteus mirabilis INCQS 00095 ATCC 15290 assessed as zone of inhibition at 5 mg/ml after 18 to 24 hrs by disc diffusion method; type: functional; conditions: read-out: IZ
[22] = tested on: Staphylococcus simulans; experiment: Bactericidal activity against Staphylococcus simulans INCQS 00254 ATCC 27851 at 256 ug/ml incubated for 24 hrs followed by transfer of microbial suspension to agar plates and measured after 24 hrs post transfer by resazurin dye-based colorimetric analysis; type: functional, organism-based; procedure, shortened: as §1
[23] = tested on: Staphylococcus simulans; experiment: Antimicrobial activity against Staphylococcus simulans INCQS 00254 ATCC 27851 assessed as zone of inhibition at 5 mg/ml after 18 to 24 hrs by disc diffusion method; type: functional; conditions: read-out: IZ
[24] = tested on: Staphylococcus simulans; experiment: Antimicrobial activity against Staphylococcus simulans INCQS 00254 ATCC 27851 at 256 ug/ml after 24 hrs by microdilution assay; type: functional, organism-based
[25] = tested on: Staphylococcus aureus; experiment: Antimicrobial activity against Staphylococcus aureus INCQS 00015 ATCC 25923 at 256 ug/ml after 24 hrs by microdilution assay; type: functional, organism-based
[26] = tested on: Staphylococcus epidermidis; experiment: Antimicrobial activity against Staphylococcus epidermidis INCQS 00016 ATCC 12228 at 256 ug/ml after 24 hrs by microdilution assay; type: functional, organism-based; conditions: ATCC 12228 INCQS 00016
[27] = tested on: Staphylococcus epidermidis; experiment: Bactericidal activity against Staphylococcus epidermidis INCQS 00016 ATCC 12228 at 256 ug/ml incubated for 24 hrs followed by transfer of microbial suspension to agar plates and measured after 24 hrs post transfer by resazurin dye-based colorimetric analysis; type: functional, organism-based; conditions: ATCC 12228 INCQS 00016; procedure, shortened: as §1

Which results are given for COC(=O)c1c(C)nc(C)c2c1C(=O)C(Br)=C(N)C2=O?
zone of inhibition at 5000 µg/mL [1]: 0 mm; MBC [2]: 32 µg/mL (≈ 94.4 µM); Activity [3]: inactive; Ratio [4]: 1; hemolysis at 3 h, 200 ug/ml [5]: 10.1 to 14.4%; zone of inhibition at 5000 µg/mL [6]: 22 mm; Activity [7]: inactive; Ratio [8]: 1; zone of inhibition at 5000 µg/mL [9]: 0 mm; MIC [10]: 8 µg/mL (≈ 23.6 µM); MBC [11]: 8 µg/mL (≈ 23.6 µM); MIC [12]: 32 µg/mL (≈ 94.4 µM); zone of inhibition at 5000 µg/mL [13]: 23 mm; Activity [14]: inactive; MBC [15]: 32 µg/mL (≈ 94.4 µM); Ratio [16]: 1; MIC [17]: 32 µg/mL (≈ 94.4 µM); zone of inhibition at 5000 µg/mL [18]: 28 mm; zone of inhibition at 5000 µg/mL [19]: 22 mm; zone of inhibition at 5000 µg/mL [20]: 30 mm; zone of inhibition at 5000 µg/mL [21]: 0 mm; Activity [22]: inactive; zone of inhibition at 5000 µg/mL [23]: 17 mm; Activity [24]: inactive; Activity [25]: inactive

With COC(=O)c1c(C)nc(C)c2c1C(=O)C(Br)=C(NC[C@H]1O[C@@H](OC)[C@@H]3OC(C)(C)O[C@@H]31)C2=O as the molecule, how does the zone of inhibition at 5000 µg/mL [1] read?
Its zone of inhibition at 5000 µg/mL is 0 mm.

And the Activity [26]?
Its Activity is “inactive”.

And the MBC [2]?
Its MBC is 8 µg/mL (≈ 15.2 µM).

And the Activity [3]?
Its Activity is “inactive”.

What about the Activity [27] of the same molecule?
The Activity was “inactive”.

What about the Ratio [4] of the same molecule?
The Ratio was 1.

What about the hemolysis at 3 h, 200 ug/ml [5] of the same molecule?
Its hemolysis at 3 h, 200 ug/ml is < 10%.

What about the zone of inhibition at 5000 µg/mL [6] of the same molecule?
The zone of inhibition at 5000 µg/mL was 12 mm.

And the Activity [7]?
Its Activity is “inactive”.

And the Ratio [8]?
Its Ratio is 1.

And the zone of inhibition at 5000 µg/mL [9]?
The zone of inhibition at 5000 µg/mL was 0 mm.

What about the MIC [10] of the same molecule?
The MIC was 8 µg/mL (≈ 15.2 µM).

And the MBC [11]?
Its MBC is 8 µg/mL (≈ 15.2 µM).

What about the MIC [12] of the same molecule?
The MIC was 8 µg/mL (≈ 15.2 µM).

And the zone of inhibition at 5000 µg/mL [13]?
The zone of inhibition at 5000 µg/mL was 13 mm.

And the Activity [14]?
Its Activity is “inactive”.

What about the zone of inhibition at 5000 µg/mL [18] of the same molecule?
Its zone of inhibition at 5000 µg/mL is 17 mm.

And the zone of inhibition at 5000 µg/mL [19]?
Its zone of inhibition at 5000 µg/mL is 11 mm.

What about the zone of inhibition at 5000 µg/mL [20] of the same molecule?
The zone of inhibition at 5000 µg/mL was 17 mm.

What about the zone of inhibition at 5000 µg/mL [21] of the same molecule?
Its zone of inhibition at 5000 µg/mL is 0 mm.

And the Activity [22]?
Its Activity is “inactive”.

What about the zone of inhibition at 5000 µg/mL [23] of the same molecule?
Its zone of inhibition at 5000 µg/mL is 0 mm.

And the Activity [24]?
The Activity was “inactive”.

What about the Activity [25] of the same molecule?
Its Activity is “inactive”.
